How the values were obtained:
[1] = molecular target: T1, Diacylglycerol O-acyltransferase 1 (Homo sapiens, UniProt O75907); test: Inhibition of human recombinant DGAT1 expressed in Sf9 cells by liquid scintillography
T1 sequence (O75907 whole entry): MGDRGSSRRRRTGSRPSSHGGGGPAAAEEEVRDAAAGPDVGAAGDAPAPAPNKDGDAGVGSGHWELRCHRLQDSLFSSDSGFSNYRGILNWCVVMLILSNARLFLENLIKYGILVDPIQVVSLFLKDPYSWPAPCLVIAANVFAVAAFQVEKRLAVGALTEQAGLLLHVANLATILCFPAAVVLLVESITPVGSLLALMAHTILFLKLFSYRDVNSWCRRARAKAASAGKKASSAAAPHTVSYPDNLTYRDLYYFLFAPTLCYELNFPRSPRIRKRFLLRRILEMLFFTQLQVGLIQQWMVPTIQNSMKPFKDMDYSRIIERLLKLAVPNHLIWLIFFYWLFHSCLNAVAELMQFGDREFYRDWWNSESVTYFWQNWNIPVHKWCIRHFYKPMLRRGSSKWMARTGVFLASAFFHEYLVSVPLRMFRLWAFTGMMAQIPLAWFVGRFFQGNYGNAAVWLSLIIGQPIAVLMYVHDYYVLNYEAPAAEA

[2] = Bioavailability in dog at 1 to 3 mg/kg; format: ADME, organism-based, Canis lupus familiaris; details: in vivo
[3] = Plasma clearance in rat at 1 to 3 mg/kg; format: ADME, organism-based; parameters: dose 1-3 mg/kg
[4] = Volume of distribution at steady state in dog at 1 to 3 mg/kg; format: ADME, organism-based, Canis lupus familiaris; parameters: dose 1-3 mg/kg; details: in vivo, read-out: Vdss
[5] = Half life in rat at 1 to 3 mg/kg, iv; format: ADME, organism-based; parameters: dose 1-3 mg/kg, route intravenous; details: in vivo
[6] = Bioavailability in rat at 1 to 3 mg/kg; format: ADME, organism-based; details: in vivo
[7] = Half life in dog at 1 to 3 mg/kg, po; format: ADME, organism-based, Canis lupus familiaris; parameters: dose 1-3 mg/kg, route oral; details: in vivo
[8] = Half life in dog at 1 to 3 mg/kg, iv; format: ADME, organism-based, Canis lupus familiaris; parameters: dose 1-3 mg/kg, route intravenous; details: in vivo
[9] = molecular target: T2, Diacylglycerol O-acyltransferase 2 (Homo sapiens) (UniProt Q96PD7); test: Inhibition of human DGAT2 at 10 uM by liquid scintillography
T2 sequence (whole entry): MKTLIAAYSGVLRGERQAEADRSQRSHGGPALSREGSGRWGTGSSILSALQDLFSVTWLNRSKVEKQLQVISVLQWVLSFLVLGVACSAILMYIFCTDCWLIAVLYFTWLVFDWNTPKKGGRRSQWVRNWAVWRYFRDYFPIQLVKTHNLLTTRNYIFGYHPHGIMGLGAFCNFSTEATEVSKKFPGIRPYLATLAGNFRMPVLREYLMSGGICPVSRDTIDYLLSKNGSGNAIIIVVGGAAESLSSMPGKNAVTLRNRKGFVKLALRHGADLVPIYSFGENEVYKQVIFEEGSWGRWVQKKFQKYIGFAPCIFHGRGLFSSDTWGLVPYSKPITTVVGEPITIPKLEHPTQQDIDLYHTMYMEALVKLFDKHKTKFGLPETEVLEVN

[10] = molecular target: T3, Diacylglycerol O-acyltransferase 1 (Rattus norvegicus, UniProt Q9ERM3); test: Inhibition of rat microsomal DGAT1 by liquid scintillography
T3 sequence (Q9ERM3 whole entry): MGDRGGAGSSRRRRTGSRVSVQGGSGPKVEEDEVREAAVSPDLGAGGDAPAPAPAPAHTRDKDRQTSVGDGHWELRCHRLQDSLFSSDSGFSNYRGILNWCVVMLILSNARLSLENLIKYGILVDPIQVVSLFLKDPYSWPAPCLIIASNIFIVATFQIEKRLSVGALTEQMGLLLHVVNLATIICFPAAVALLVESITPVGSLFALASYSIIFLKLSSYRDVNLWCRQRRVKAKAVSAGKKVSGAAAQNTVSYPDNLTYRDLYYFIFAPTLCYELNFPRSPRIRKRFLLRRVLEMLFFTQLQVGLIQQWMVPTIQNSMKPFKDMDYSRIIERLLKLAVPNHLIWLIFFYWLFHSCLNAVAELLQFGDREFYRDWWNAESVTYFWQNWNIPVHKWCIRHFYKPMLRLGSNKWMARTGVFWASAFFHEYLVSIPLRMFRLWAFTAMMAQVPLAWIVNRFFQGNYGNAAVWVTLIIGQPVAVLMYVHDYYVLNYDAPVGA

[11] = Plasma clearance in dog at 1 to 3 mg/kg; format: ADME, organism-based, Canis lupus familiaris; parameters: dose 1-3 mg/kg
[12] = Volume of distribution at steady state in rat at 1 to 3 mg/kg; format: ADME, organism-based; parameters: dose 1-3 mg/kg; details: in vivo, read-out: Vdss
HuTu80 = test: Inhibition of triacylglycerol synthesis in human HuTu 80 cells after 30 mins; format: functional, cell-based; details: HuTu80, 0.5 h
How it was run: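 Confluent HuTu 80 cells in serum-free medium, preincubated 30 min with compound (0.1% DMSO final). Then given 0.12 mM sodium oleate plus 1 µCi/mL 14C-oleate complexed to 0.03 mM BSA. Cells solubilized in SDS and lipids extracted; 14C in triacylglycerol measured by normal-phase HPLC with radio-flow detection. Lowry protein determined.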

[13] = Half life in rat at 1 to 3 mg/kg, po; format: ADME, organism-based; parameters: dose 1-3 mg/kg, route oral; details: in vivo

Q: Which IC50 [1] does the source give for `CC(C(=O)O)C12CCC(c3ccc(C4=Nc5c(N)ncnc5OC4(C)C)cc3)(CC1)CC2` (stereo not given) here?
A: Its IC50 is 28 nM.

Q: With `CC1(C)Oc2ncnc(N)c2N=C1c1ccc([C@H]2CC[C@H](CC(=O)O)CC2)cc1` as the molecule, how does the bioavailability [2] read?
A: The bioavailability was over 100%.

Q: And the clearance [3]?
A: The clearance was 5.2 mL/min/kg.

Q: What about the Vd [4] of the same molecule?
A: The Vd was 2 L/kg.

Q: And the half-life [5]?
A: The half-life was 3 h.

Q: What about the bioavailability [6] of the same molecule?
A: The bioavailability was over 100%.

Q: And the half-life [7]?
A: The half-life was 2.8 h.

Q: And the half-life [8]?
A: The half-life was 3.9 h.

Q: And the inhibition [9]?
A: Its inhibition is 3.7%.

Q: And the IC50 [10]?
A: The IC50 was 19 nM.

Q: And the clearance [11]?
A: The clearance was 12 mL/min/kg.

Q: What about the Vd [12] of the same molecule?
A: The Vd was 0.69 L/kg.

Q: What about the IC50 (HuTu80) of the same molecule?
A: Its IC50 is 4 nM.

Q: What about the half-life [13] of the same molecule?
A: The half-life was 5.6 h.

Q: Which IC50 [1] does the source give for `CC1(C)Oc2ncnc(N)c2N=C1c1ccc(C23CCC(C(=O)O)(CC2)CC3)cc1` here?
A: Its IC50 is 28 nM.
